Screening results as filed in PubChem BioAssay.
ABHD4 inh = ABHD4 inhibitors, primary screen, biochemical, fluorescence polarization, mouse. (Lyso)-N-acylphosphatidylethanolamine lipase (Mus musculus), Q8VD66. 0.54% of 370,000 active. purified mABHD4, FP-Rh probe fluorescence polarization. inhibition, % at 8.92 µM. AID 720543, 2013;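 active means inhibition exceeding the mean over every tested compound plus 3 SD, cut at about 30% in these data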;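 further: 0% = plate median of compound wells and 100% = S159A mutant with DMSO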
Target sequence (Q8VD66 whole entry, looked up): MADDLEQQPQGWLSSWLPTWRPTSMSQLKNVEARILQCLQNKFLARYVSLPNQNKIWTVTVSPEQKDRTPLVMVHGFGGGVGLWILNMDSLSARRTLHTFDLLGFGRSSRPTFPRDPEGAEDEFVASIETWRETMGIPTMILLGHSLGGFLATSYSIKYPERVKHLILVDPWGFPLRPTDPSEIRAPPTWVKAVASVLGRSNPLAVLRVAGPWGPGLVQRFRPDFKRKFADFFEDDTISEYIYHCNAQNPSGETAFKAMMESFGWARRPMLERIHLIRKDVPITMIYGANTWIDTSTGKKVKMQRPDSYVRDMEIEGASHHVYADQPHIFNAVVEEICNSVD
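System: mouse ABHD4 enzyme, wild type / Medium: HEPES pH 7.0, NaCl, Pluronic buffer / Reagent: FP-Rh activity-based fluorescent probe / Control set: S159A mutant high control, sample median low control / Detection: fluorescence polarization with parallel and perpendicular emission, 525/598 nm / Schedule: 45 min + 60 min at 25 °C / Compound dosing: 8.92 µM, single dose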
PRMT1 FP inh = PRMT1 methyltransferase inhibitors, primary screen, biochemical, fluorescence polarization; Protein arginine N-methyltransferase 1 (Homo sapiens), Q99873; recombinant PRMT1, activity-based probe fluorescence polarization; inhibition, % at 2.79 µM; 1.3% of 370,000 active; AID 652257, 2013;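 active means inhibition above about 21% made by adding two undisclosed values, limit read from the data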
Target sequence (Q99873 whole entry, looked up): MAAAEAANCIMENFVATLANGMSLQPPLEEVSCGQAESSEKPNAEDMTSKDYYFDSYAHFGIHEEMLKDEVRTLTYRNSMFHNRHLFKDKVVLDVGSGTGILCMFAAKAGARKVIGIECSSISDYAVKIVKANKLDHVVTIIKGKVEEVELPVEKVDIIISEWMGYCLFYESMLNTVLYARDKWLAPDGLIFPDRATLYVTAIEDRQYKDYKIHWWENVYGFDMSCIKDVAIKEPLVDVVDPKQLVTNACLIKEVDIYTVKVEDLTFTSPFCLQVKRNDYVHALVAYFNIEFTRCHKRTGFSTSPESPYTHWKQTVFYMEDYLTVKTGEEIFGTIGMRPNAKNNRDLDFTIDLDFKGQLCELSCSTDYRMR
rCAG binder = binders of r(CAG) RNA repeats, primary screen, biochemical, fluorescence; 1.3% of 370,000 active; r(CAG) RNA repeat, TO-PRO-1 dye displacement fluorescence; AID 651821, 2012; inhibition, % at 3 µM;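 active means inhibition above the plate cutoff, the mean of all test compounds on that plate plus 3 SD, cut at about 35% in these data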;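 further: 0% = DMSO alone and 100% = 100 µM mitoxantrone as full dye displacement; higher means more dye released from RNA so lower well fluorescence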
HTRA1 inhibitor = HTRA1 serine protease inhibitors, primary screen, biochemical, fluorescence polarization, HTS; inhibition, % at 5.96 µM; recombinant HTRA1, FP-rhodamine activity-based probe; Q92743; 0.5% of 340,000 active; in the data active means inhibition above about 36%;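 further: 0% = enzyme with DMSO and 100% = wells lacking enzyme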
TCR-CD3 inh = inhibitors of human TCR-CD3 interaction, primary screen, biochemical, fluorescence, TAMRA-labeled TCR probe; inhibition, % at 9.4 µM; 0.37% of 360,000 active; in the data active means inhibition above about 19%;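 further: recombinant mutant TCR 2C K166C tagged with TAMRA read by polarization; 0% = receptor in buffer alone and 100% = receptor with positive control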
SIAE primary = human SIAE inhibitors, primary screen, biochemical, fluorescence polarization, FP-Rh probe, 1536-well HTS | Sialate O-acetylesterase (Homo sapiens), Q9HAT2 | SIAE FP-Rh probe binding | inhibition, % at 9.66 µM | 0.69% of 370,000 active | AID 1053197, 2014;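 active means inhibition above a cutoff: mean of compounds within the control limits plus 3 SD of those, cut at about 17% in these data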;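 further: 0% = plate median of compound wells and 100% = probe without SIAE protein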
PRMT1 inh conf = PRMT1 methyltransferase inhibitors, confirmation, biochemical, fluorescence polarization, triplicate | shares compounds with PRMT1 FP inh | recombinant His-PRMT1, activity-based probe fluorescence polarization | inhibition, % at 2.79 µM | 42% of 3,300 active | AID 687036, 2013;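 active means mean inhibition across replicates above the hit cutoff derived for the earlier primary screen, cut at about 22% in these data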
* = called active by the depositor; . = no result shown. A selection: hits, their analogues and other compounds. The true share with any hit is near 3.5%.

SMILES	ABHD4 inh	PRMT1 FP inh	rCAG binder	HTRA1 inhibitor	TCR-CD3 inh	SIAE primary	PRMT1 inh conf
Cc1ccc(-c2[nH]nc(N)c2N=Nc2ccccc2C)cc1	17.4	0.9	32.4	-1.8	-2.0	12.5	.
Cc1ccc(N2C(=O)CC(Sc3ccccc3C(=O)O)C2=O)cc1C (stereo not drawn)	5.6	61.9*	2.7	7.4	-2.6	-0.8	20.9
CC(=O)Nc1ccc(S(=O)(=O)NNc2ccc([N+](=O)[O-])cc2)cc1	14.2	31.9*	6.1	6.2	8.8	2.4	13.7
CCn1c2ccccc2c2cc(NC(=O)c3ccc(Br)o3)ccc21	6.1	30.9*	24.5	6.2	2.5	-2.2	45.2*
Cc1cc(C)c2cc3c(N)c(C(=O)N4CCOCC4)sc3nc2c1	1.7	20.9	9.1	-2.5	-7.5	3.0	.
O=C(NC1CCCCC1)C(c1ccccc1)n1c(=O)c(-c2ccco2)nc2ccccc21 (stereo not drawn)	5.2	28.4*	29.8	.	-10.4	-5.2	23.1*
O=C(Nc1ccc(C(=O)O)cc1)/C(=C\c1ccco1)NC(=O)c1ccc(Br)o1	7.2	25.5*	6.1	-0.1	15.3	2.9	-4.1
COC(=O)[C@H]1C[C@@]2(c3ccccc3)c3ccccc3N[C@H]2N1	0.2	-3.1	1.9	.	.	8.8	.
CCCn1c(SCC(=O)N2CC(=O)Nc3ccccc32)nc2ccccc21	-16.8	37.2*	2.3	0.9	-7.3	0.8	24.1*
COC(=O)C1CSc2[nH]c(=O)sc2C1c1ccccc1 (stereo not drawn)	6.1	45.6*	-9.1	-1.8	-0.1	5.7	25.6*
COc1cc2cc(CN(Cc3ccc4c(c3)OCO4)C(=O)c3ccco3)c(=O)[nH]c2cc1OC	-0.8	44.9*	9.0	3.3	-5.5	1.1	3.6
CCN1CCN(C(=S)c2ccc(OCC(=O)NCc3ccccc3)cc2)CC1	1.4	27.0*	-6.2	3.1	7.1	4.3	37.7*
Cc1ccccc1CN1CCCCC(NC(=O)c2ccc(F)c(F)c2)C1=O (stereo not drawn)	-1.8	-2.8	-0.4	.	.	-1.1	.
Cc1cc(C)c(N2C(=O)CC(Sc3ccccc3N)C2=O)c(C)c1 (stereo not drawn)	-2.5	33.9*	1.9	9.1	2.0	4.8	19.3
Cc1ccc(-n2sc3ccccc3c2=O)cc1S(=O)(=O)N1CCCCC1	-9.8	101.4*	24.5	-2.0	3.0	-4.7	84.1*
c1ccc(CN2CCC3(CC2)Nc2ccccc2S3)cc1	4.4	54.4*	-2.8	3.2	-5.4	9.2	-3.4
C[n+]1cccc2c(Br)ccc([O-])c21	11.4	-1.0	2.3	17.1	7.2	10.3	.
O=C1CC(Sc2nnc(-c3ccccc3O)o2)C(=O)N1c1ccccc1 (stereo not drawn)	8.7	65.7*	1.4	-1.7	-1.6	-2.6	65.4*
CC(=O)Nc1ccc(SCC(=O)c2cc(C)n(-c3ccccc3F)c2C)cc1	13.7	27.7*	-4.4	-25.9	8.2	4.6	29.8*
O=C(CSC1=NCCN1)Nc1cccc(C(F)(F)F)c1	6.1	52.1*	-2.7	-1.8	-3.9	-4.8	35.0*
COc1cccc(-c2nc(SC)nc3sc(C(=O)NC(C)(C)C)c(N)c23)c1	0.2	25.4*	7.4	-24.4	-1.6	4.6	0.0
CN(C)[C@@H]1CCN(c2ccc3c(c2)O[C@@H]2CCN(C2)S3(=O)=O)C1	10.2	-4.2	3.0	.	.	5.6	.
COC(=O)C1CN(CC(C)C)CCS(=O)(=O)N1Cc1ccc(Cl)cc1 (stereo not drawn)	-1.2	-5.9	-1.0	.	.	3.4	.
Oc1c(C=NCc2ccccc2)sc2ccccc12	-3.0	43.0*	-3.0	7.3	-2.4	-0.8	34.3*
O=C(Nc1ccc(F)cc1)OCCN1C(=O)CCC12CCC(c1ccccc1)CC2 (stereo not drawn)	1.0	0.6	1.4	.	.	-5.0	.
SMILES	ABHD4 inh	PRMT1 FP inh	rCAG binder	HTRA1 inhibitor	TCR-CD3 inh	SIAE primary	PRMT1 inh conf
CCOC(=O)C1=C(C)Nc2ccccc2N/C1=N\S(=O)(=O)c1cc(C(=O)O)ccc1Cl	2.3	2.7	10.1	0.7	-2.7	-0.6	.
Cc1cc(C)cc(N=Cc2ccc([N+](=O)[O-])s2)c1	9.2	1.4	-1.0	16.5	-1.6	0.4	.
O=[N+]([O-])c1cccc(N=Cc2sc3ccccc3c2O)c1	0.7	40.3*	-0.8	.	-7.8	4.7	25.0*
Oc1ccc(-c2c(-c3ccsc3)sc3ccccc23)cc1	-26.4	0.4	5.9	-5.4	-11.1	-7.6	.
O=C(O)c1ccccc1SC1CC(=O)N(c2ccc3c(c2)OCO3)C1=O (stereo not drawn)	10.3	56.2*	5.1	-0.4	-0.9	1.9	30.0*
CC1(C(=O)NS(=O)(=O)c2ccc(Cl)s2)CCN1C(=O)Cc1cc(F)ccc1F (stereo not drawn)	8.6	-2.7	7.6	.	1.3	-0.2	.
CCn1c(SCC(=O)c2ccccc2)nc2sc3c(c2c1=O)CCN(C)C3	5.9	55.0*	6.6	-14.2	-2.5	-5.3	14.4
Nc1cccn2c(-c3ccc(Cl)c(Cl)c3)cnc12	7.6	31.5*	8.5	-1.1	-4.8	0.8	-2.6
COc1ccc2c(c1)NC(=O)[C@@]2(CCN1C(=O)c2ccccc2C1=O)c1[nH]c2ccccc2c1CCN1C(=O)c2ccccc2C1=O	-21.3	4.7	.	.	.	-15.7	.
C=CCn1c(C)cc(C(=O)CSc2ccc(NC(C)=O)cc2)c1C	6.3	1.4	-4.5	-1.8	0.0	-2.6	.
Clc1ccc([C@H]2OC[C@@]3(CNCc4ccccc4)CS[C@H](c4ccc(Cl)cc4)N23)cc1	-15.8	0.8	.	.	.	2.2	.
CCc1cc2cc(C)c(C)cc2nc1SCC(=O)NNC(=O)c1ccco1	-13.9	29.1*	18.2	-9.1	2.2	-4.2	-2.5
Cc1ccc(C(=O)N2CCC(Oc3cccnc3)CC2)c(C)c1	4.5	3.2	-0.5	.	.	-0.2	.
O=C(O)c1ccccc1NS(=O)(=O)c1ccc(NN=Cc2ccc(F)cc2)c([N+](=O)[O-])c1	.	.	.	-19.2	.	.	.
Nc1ccc(C(=O)N(CCO)CCO)cc1	-0.1	-0.4	-2.2	4.5	4.6	6.2	.
